Here are results for 25 compounds from ChEMBL document CHEMBL1148489, “Synthesis and structure-activity relationships of 1-arylmethyl-5-aryl-6-methyluracils as potent gonadotropin-releasing hormone receptor antagonists” (J Med Chem, 2004).

Data set [1] addresses T1, Gonadotropin-releasing hormone receptor (Homo sapiens, UniProt P30968).
T1 sequence (P30968 whole entry): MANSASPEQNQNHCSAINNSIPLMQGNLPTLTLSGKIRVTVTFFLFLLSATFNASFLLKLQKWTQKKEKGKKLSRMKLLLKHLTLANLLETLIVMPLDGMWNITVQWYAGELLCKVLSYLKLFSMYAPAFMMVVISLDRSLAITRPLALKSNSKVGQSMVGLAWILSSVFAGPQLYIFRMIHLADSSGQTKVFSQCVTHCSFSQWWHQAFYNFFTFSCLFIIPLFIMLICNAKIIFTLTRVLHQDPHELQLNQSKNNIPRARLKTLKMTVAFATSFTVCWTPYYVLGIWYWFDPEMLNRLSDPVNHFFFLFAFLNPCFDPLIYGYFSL
Nature of the data set: Binding affinity evaluated by the ability to inhibit des-Gly10[125I]Tyr5,D-Leu6,NMeLeu7,Pro9-NEt]- Gonadotropin-releasing hormone binding to cloned human Gonadotropin-releasing hormone receptor expressed in HEK293 cells. In kind it is cell-based.

The target of data set [2] is T1, Gonadotropin-releasing hormone receptor. Briefly: In vitro inhibition of [Ca2+] influx in RBL cells expressing Gonadotropin-releasing hormone receptor. In kind it is functional, cell-based. A digest of the protocol:
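RBL cells stably expressing full-length human GnRH receptor, attached overnight and loaded with 2 μM Fluo-4 for 1 h at 37 °C. Cells washed, then preincubated 1 min with increasing compound before 5 nM GnRH stimulation. Ca2+ flux read as fluorescence on FLIPR; IC50 derived.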

Data set [3] has as its target T2, Gonadotropin-releasing hormone receptor (Rattus norvegicus, UniProt P30969).
T2 sequence (P30969 whole entry): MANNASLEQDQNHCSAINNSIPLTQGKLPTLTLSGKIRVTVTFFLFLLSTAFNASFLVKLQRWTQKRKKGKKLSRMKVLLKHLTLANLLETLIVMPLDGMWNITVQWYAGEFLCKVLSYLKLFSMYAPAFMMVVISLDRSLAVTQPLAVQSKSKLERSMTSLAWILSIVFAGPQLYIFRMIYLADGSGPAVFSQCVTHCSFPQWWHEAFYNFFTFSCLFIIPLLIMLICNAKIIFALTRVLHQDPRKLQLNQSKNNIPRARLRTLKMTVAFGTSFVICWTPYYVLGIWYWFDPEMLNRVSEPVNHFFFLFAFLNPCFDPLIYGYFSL
Briefly: In vivo inhibition of rat Gonadotropin-releasing hormone receptor. In kind it is organism-based.

Data set [4] in a line: Clearance value was determined. In kind it is ADME, organism-based. The settings on record: mouse, in vivo. A digest of the protocol:
(§1)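 Terminal blood at preset times, composite sampling, plus hepatic portal vein samples under isoflurane. Plasma flash-frozen; LLOQ 5 ng/mL. Parameters from a noncompartmental model.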

A short description of data set [5]: Oral bioavailability in mouse. In kind it is ADME, organism-based. The settings on record: in vivo. A digest of the protocol:
as §1

Data set [6] in a line: Half life was determined. It counts as ADME, organism-based. The settings on record: mouse, in vivo. A digest of the protocol:
as §1

The test system of the next data set is Mus musculus. Briefly: AUC value was determined after oral administration. It counts as ADME, organism-based, Plasma. The settings on record: in vivo. A digest of the protocol:
as §1

Data set [7] has as its target T2, Gonadotropin-releasing hormone receptor. Briefly: In vivo inhibition of rat Gonadotropin releasing hormone receptor. In kind it is organism-based.

Each structure is given as a SMILES string. pIC50, pKi: −log10 of the molar value.

As to `Cc1c(-c2ccc(C(C)C)cc2)c(=O)n(CCN(C)CCc2ccccn2)c(=O)n1Cc1c(F)cccc1F`, in data set [1], the pKi (commonly −log10 of the Ki, conventionally taken in molar units) was 6.96.

The compound `COc1ccc(-c2c(C)n(Cc3c(F)cccc3F)c(=O)n(CCN(C)CCc3ccccn3)c2=O)cc1OC` had a pKi in data set [1] of 5.32.

Regarding `CCc1ccc(CN[C@@H](C)Cn2c(=O)c(-c3cccc(OC)c3F)c(C)n(Cc3c(F)cccc3F)c2=O)o1`, in data set [2], the pIC50 – broadly, the negative decadic logarithm of the IC50, by convention in mol/L – was 7.57. Further, the pKi in data set [1] was 7.82; in data set [3] it was 5.31.

With `CSc1ccc(-c2c(C)n(Cc3c(F)cccc3F)c(=O)n(CCN(C)CCc3ccccn3)c2=O)cc1`, the negative-log Ki (pKi) in data set [1] is 6.92.

Take `Cc1c(-c2cccc(Cl)c2)c(=O)n(CCN(C)CCc2ccccn2)c(=O)n1Cc1c(F)cccc1F`: the pKi in data set [1] was 6.43.

Consider `COc1cccc(-c2c(C)n(Cc3c(F)cccc3F)c(=O)n(C[C@H](C)NC3CCCC3)c2=O)c1F`, for which the clearance (in general, a measure of how efficiently the substance is removed, as volume per time) in data set [4] was 70.7 mL/min/kg. Further, the bioavailability (commonly the share of a dose that reaches the circulation, judged against a reference dose that is usually intravenous) in data set [5] stood at 2.2%. In addition, the half-life (in general, how long it takes for the measured level to halve) in data set [6] is 36 min. Further, in the data set with Mus musculus, the AUC (as a rule, the area under the concentration-time curve, a measure of exposure) turned out to be 57 ng·h/mL.

`COc1cc(-c2c(C)n(Cc3c(F)cccc3F)c(=O)n(CCN(C)CCc3ccccn3)c2=O)cc(OC)c1OC`: the pKi in data set [1] was 4.97.

`Cc1c(-c2ccc3ccccc3c2)c(=O)n(CCN(C)CCc2ccccn2)c(=O)n1Cc1c(F)cccc1F` showed a pKi in data set [1] of 6.34.

The compound `Cc1c(-c2ccc3oc4ccccc4c3c2)c(=O)n(CCN(C)CCc2ccccn2)c(=O)n1Cc1c(F)cccc1F` gave a pKi in data set [1] of 6.77. Compared with the last compound, the pKi is 0.43 log units higher.

For `COCc1cccc(-c2c(C)n(Cc3c(F)cccc3F)c(=O)n(CCN(C)CCc3ccccn3)c2=O)c1`, in data set [1], the pKi is 5.82.

For `Cc1ccc(-c2c(C)n(Cc3c(F)cccc3F)c(=O)n(CCN(C)CCc3ccccn3)c2=O)cc1`, in data set [1], the pKi is 6.66.

In the case of `C=Cc1ccc(-c2c(C)n(Cc3c(F)cccc3F)c(=O)n(CCN(C)CCc3ccccn3)c2=O)cc1`, the pKi in data set [1] was 6.47.

Take `COc1cccc(-c2c(C)n(Cc3c(F)cccc3F)c(=O)n(C[C@H](C)NCc3ccccc3)c2=O)c1F`: the pIC50 in data set [2] is 7.42. The pKi in data set [1] was 7.60; in data set [3], 4.60.

In the case of `Cc1c(-c2ccc3c(c2)OC(F)(F)O3)c(=O)n(CCN(C)CCc2ccccn2)c(=O)n1Cc1c(F)cccc1F`, the pKi in data set [1] is 6.33.

Consider `COc1cccc(-c2c(C)n(Cc3c(F)cccc3F)c(=O)n(CCN(C)CCc3ccccn3)c2=O)c1`, for which the clearance in data set [4] was determined as 120 mL/min/kg. In data set [5], the bioavailability came out at 1.6%. Moreover, the half-life in data set [6] is 24 min. In addition, in the data set with Mus musculus, the AUC was determined as 23 ng·h/mL.

`Cc1c(-c2cccc(C(C)C)c2)c(=O)n(CCN(C)CCc2ccccn2)c(=O)n1Cc1c(F)cccc1F` showed a pKi in data set [1] of 6.62.

In the case of `Cc1c(-c2ccccc2F)c(=O)n(CCN(C)CCc2ccccn2)c(=O)n1Cc1c(F)cccc1F`, the pKi in data set [1] was 7.09. This pKi is 0.47 log units higher than that of the compound before.

In the case of `CCC(CC)N[C@@H](C)Cn1c(=O)c(-c2cccc(OC)c2F)c(C)n(Cc2c(F)cccc2F)c1=O`, the clearance in data set [4] was 129 mL/min/kg. The bioavailability in data set [5] is 8.2%. The same compound showed a half-life in data set [6] of 54 min. The AUC with Mus musculus is 110 ng·h/mL.

`COc1cccc(-c2c(C)n(Cc3c(F)cccc3F)c(=O)n(C[C@@H](C)NCc3nccs3)c2=O)c1F` showed a pIC50 in data set [2] of 8.21. Besides, the pKi in data set [1] was 7.89; in data set [7], 5.00. Moreover, the clearance in data set [4] stood at 97.3 mL/min/kg. For the same compound, in data set [5], the bioavailability stood at 6%. This compound showed a half-life in data set [6] of 78 min. This compound yielded an AUC in the data set with Mus musculus of 104 ng·h/mL.

Take `CCOc1ccc(-c2c(C)n(Cc3c(F)cccc3F)c(=O)n(CCN(C)CCc3ccccn3)c2=O)cc1`: the pKi in data set [1] is 6.17.

Regarding `COc1cccc(-c2c(C)n(Cc3c(F)cccc3F)c(=O)n([C@H](C)CNCc3ccccc3C)c2=O)c1F`, in data set [1], the pKi is 8.15.

In turn, `COc1cccc(-c2c(C)n(Cc3c(F)cccc3F)c(=O)n(C[C@H](C)NCc3sccc3C)c2=O)c1F` showed a pIC50 in data set [2] of 8.40. Also, the pKi in data set [1] is 8.40; in data set [3], 5.49.

In turn, `COc1cccc(-c2c(C)n(Cc3c(F)cccc3F)c(=O)n(CCN(C)CCc3ccccn3)c2=O)c1F` had a pKi in data set [1] of 8.52.

`Cc1c(-c2cccc(F)c2)c(=O)n(CCN(C)CCc2ccccn2)c(=O)n1Cc1c(F)cccc1F` showed a pKi in data set [1] of 5.92.

Consider `COCc1ccc(-c2c(C)n(Cc3c(F)cccc3F)c(=O)n(CCN(C)CCc3ccccn3)c2=O)cc1`, for which, in data set [1], the pKi is 5.85.
